Experimental data taken from ChEMBL document CHEMBL1138278, “Aromatic amide derivatives of 5,6-dimethoxy-2,3-dihydro-1H-inden(-1-yl)acetic acid as anti-inflammatory agents free of ulcerogenic liability” (Bioorg Med Chem Lett, 2007).

Columns and labels:
Rattus norvegicus [1] = test: Antipyretic activity against LPS-induced pyresis in Wistar rat assessed as change in rectal temperature at 100 mg/kg, po after 3 hrs; format: functional
Procedure, shortened: (§1)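 Male Wistar rats (170 ± 20 g) dosed orally: test agents at 100 mg/kg, indomethacin and aspirin at 10 mg/kg and 100 mg/kg. Half an hour later, LPS in apyrogenic saline given at 100 µg/kg i.p. Rectal temperature taken by telethermometer probe immediately before LPS and hourly from 1 to 7 h after. Change in temperature reported; means ± SEM, n = 6.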

Rattus norvegicus [2] = test: Antiinflammatory in SKF-525A pretreated Wistar rat assessed as inhibition of carrageenan-induced paw edema at 100 mg/kg, po after 1 hr; format: functional
Rattus norvegicus [3] = test: Antipyretic activity against LPS-induced pyresis in Wistar rat assessed as change in rectal temperature at 100 mg/kg, po after 5 hrs; format: functional; procedure, shortened: as §1
Rattus norvegicus [4] = test: Antiarthritic activity against adjuvant-induced arthritis in Wistar rat assessed as weight change at 100 mg/kg, po; format: functional
Procedure, shortened: (§2)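 Male Wistar rats (160 ± 10 g) dosed orally once daily for 14 days, from the day before injecting 0.1 ml Freund's complete adjuvant into the subplantar surface of the right hind paw. Paw swelling, including the uninjected left paw, and body weight recorded. Means ± SEM, n = 6; p < 0.05 versus control.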

Rattus norvegicus [5] = test: Antiinflammatory in SKF-525A pretreated Wistar rat assessed as inhibition of carrageenan-induced paw edema at 100 mg/kg, po after 24 hrs; format: functional
Rattus norvegicus [6] = test: Antipyretic activity against LPS-induced pyresis in Wistar rat assessed as change in rectal temperature at 100 mg/kg, po after 4 hrs; format: functional; procedure, shortened: as §1
Rattus norvegicus [7] = test: Antiinflammatory activity in Wistar rat assessed as inhibition of carrageenan-induced paw edema at 100 mg/kg, after 4 hrs; format: functional
Procedure, shortened: (§3)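 Male Wistar rats (170 ± 20 g) dosed orally: test agents at 100 mg/kg, reference at 10 mg/kg. One hour later, 0.1 ml of 1% carrageenan injected subplantar into the right hind paw.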

Rattus norvegicus [8] = test: Antiarthritic activity against adjuvant-induced arthritis in Wistar rat assessed as inhibition of paw edema at 100 mg/kg, po on day 13; format: functional; details: 312 h; procedure, shortened: as §2
Rattus norvegicus [9] = test: Antiarthritic activity against adjuvant-induced arthritis in Wistar rat assessed as inhibition of paw edema at 100 mg/kg, po on day 3; format: functional; details: 72 h; procedure, shortened: as §2
Rattus norvegicus [10] = test: Antiinflammatory in SKF-525A pretreated Wistar rat assessed as inhibition of carrageenan-induced paw edema at 100 mg/kg, po after 4 hrs; format: functional
Rattus norvegicus [11] = test: Antiinflammatory activity in Wistar rat assessed as inhibition of carrageenan-induced paw edema at 100 mg/kg, after 3 hrs; format: functional; procedure, shortened: as §3
Rattus norvegicus [12] = test: Antiinflammatory in SKF-525A pretreated Wistar rat assessed as inhibition of carrageenan-induced paw edema at 100 mg/kg, po after 3 hrs; format: functional
Rattus norvegicus [13] = test: Antiinflammatory activity in Wistar rat assessed as inhibition of carrageenan-induced paw edema at 100 mg/kg, after 6 hrs; format: functional; procedure, shortened: as §3
Rattus norvegicus [14] = test: Antipyretic activity against LPS-induced pyresis in Wistar rat assessed as change in rectal temperature at 100 mg/kg, po after 2 hrs; format: functional; procedure, shortened: as §1
Rattus norvegicus [15] = test: Antiarthritic activity against adjuvant-induced arthritis in Wistar rat assessed as inhibition of paw edema at 100 mg/kg, po on day 8; format: functional; details: 192 h; procedure, shortened: as §2
Rattus norvegicus [16] = test: Toxicity in 24 hrs fasted Wistar rat assessed as ulcer index at 100 mg/kg, po after 6 hrs; format: organism-based; parameters: dose 100 mg/kg, route oral; details: in vivo
Procedure, shortened: (§4)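 Male Wistar rats (175 ± 25 g) fasted 24 h and dosed orally. Acute arm: test agents at 100 mg/kg, indomethacin at 30 mg/kg; rats killed after 6 h, stomachs opened along the greater curvature and scored for ulcers. Chronic arm: 14-day dosing, stomachs examined post mortem at the end of the arthritis study. Ulcer index means ± SEM, n = 4.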

Rattus norvegicus [17] = test: Antiinflammatory activity in Wistar rat assessed as inhibition of carrageenan-induced paw edema at 100 mg/kg, after 1 hr; format: functional; procedure, shortened: as §3
Rattus norvegicus [18] = test: Antipyretic activity against LPS-induced pyresis in Wistar rat assessed as change in rectal temperature at 100 mg/kg, po after 1 hr; format: functional; procedure, shortened: as §1
Rattus norvegicus [19] = test: Antiinflammatory activity in Wistar rat assessed as inhibition of carrageenan-induced paw edema at 100 mg/kg, after 24 hrs; format: functional; procedure, shortened: as §3
Rattus norvegicus [20] = test: Antiinflammatory in SKF-525A pretreated Wistar rat assessed as inhibition of carrageenan-induced paw edema at 100 mg/kg, po after 6 hrs; format: functional
Rattus norvegicus [21] = test: Antiinflammatory in SKF-525A pretreated Wistar rat assessed as inhibition of carrageenan-induced paw edema at 100 mg/kg, po after 2 hrs; format: functional
Rattus norvegicus [22] = test: Antipyretic activity against LPS-induced pyresis in Wistar rat assessed as change in rectal temperature at 100 mg/kg, po after 7 hrs; format: functional; procedure, shortened: as §1
Mus musculus [23] = test: Analgesic activity in Swiss Albino mouse assessed as number of acetic acid-induced writhing at 100 mg/kg, po after 1 hr relative to control; format: functional
Procedure, shortened: (§5)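 Mice dosed orally; one hour later injected i.p. with 1% v/v acetic acid at 0.1 ml/10 g. Writhings counted over 15 min, starting five minutes after injection. Means ± SEM, n = 6; p < 0.05 versus control group.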

Mus musculus [24] = test: Analgesic activity in Swiss Albino mouse assessed as inhibition of acetic acid-induced writhing responses at 100 mg/kg, po after 1 hr; format: functional; procedure, shortened: as §5
Rattus norvegicus [25] = test: Antipyretic activity against LPS-induced pyresis in Wistar rat assessed as change in rectal temperature at 100 mg/kg, po after 6 hrs; format: functional; procedure, shortened: as §1
Rattus norvegicus [26] = test: Antiinflammatory activity in Wistar rat assessed as inhibition of carrageenan-induced paw edema at 100 mg/kg, after 2 hrs; format: functional; procedure, shortened: as §3
Rattus norvegicus [27] = test: Antiinflammatory activity in Wistar rat assessed as inhibition of carrageenan-induced paw edema at 10 mg/kg, after 3 hrs; format: functional
Procedure, shortened: (§6)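 Male Wistar rats, 170 ± 20 g, dosed orally; 0.1 ml of 1% carrageenan injected into the right hind paw subplantar region 1 h after dosing. Paw volume read by plethysmometer at 0, 1, 2, 3, 4, 6 and 24 h after carrageenan. Percent inhibition of edema is calculated against the control group. n = 6, mean ± SEM.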

Rattus norvegicus [28] = test: Toxicity in 24 hrs fasted Wistar rat assessed as ulcer index […], po after 14 days; format: organism-based; parameters: route oral; details: in vivo, 336 h; procedure, shortened: as §4
Rattus norvegicus [29] = test: Antiarthritic activity against adjuvant-induced arthritis in Wistar rat assessed as weight change at 10 mg/kg, po; format: functional; procedure, shortened: as §2
Rattus norvegicus [30] = test: Antiinflammatory activity in Wistar rat assessed as inhibition of carrageenan-induced paw edema at 10 mg/kg, after 6 hrs; format: functional; procedure, shortened: as §3
Rattus norvegicus [31] = organism: Rattus norvegicus; test: animal or person; details: Wistar, 2 h, read-out: Inhibition
Rattus norvegicus [32] = test: Antiinflammatory activity in Wistar rat assessed as inhibition of carrageenan-induced paw edema at 10 mg/kg, after 4 hrs; format: functional; procedure, shortened: as §6
Rattus norvegicus [33] = test: Antiarthritic activity against adjuvant-induced arthritis in Wistar rat assessed as inhibition of paw edema at 10 mg/kg, po on day 8; format: functional; details: 192 h; procedure, shortened: as §2
Rattus norvegicus [34] = test: Antiinflammatory activity in Wistar rat assessed as inhibition of carrageenan-induced paw edema at 10 mg/kg, after 24 hrs; format: functional; procedure, shortened: as §3
Rattus norvegicus [35] = test: Toxicity in 24 hrs fasted Wistar rat assessed as ulcer index at 30 mg/kg, po after 6 hrs; format: organism-based; parameters: dose 30 mg/kg, route oral; details: in vivo; procedure, shortened: as §4
Rattus norvegicus [36] = test: Antiinflammatory activity in Wistar rat assessed as inhibition of carrageenan-induced paw edema at 10 mg/kg, after 1 hr; format: functional; procedure, shortened: as §6
Rattus norvegicus [37] = test: Antiarthritic activity against adjuvant-induced arthritis in Wistar rat assessed as inhibition of paw edema at 10 mg/kg, po on day 13; format: functional; details: 312 h; procedure, shortened: as §2
Rattus norvegicus [38] = test: Antiarthritic activity against adjuvant-induced arthritis in Wistar rat assessed as inhibition of paw edema at 10 mg/kg, po on day 3; format: functional; details: 72 h; procedure, shortened: as §2

Question: Which Activity (Rattus norvegicus [1]) does the source give for `COc1cc2c(cc1OC)C(CC(=O)Nc1ccc(Cl)cc1)CC2` (configuration not stated) here?
Answer: -0.54 °C

Question: What about the inhibition in vivo at 100 mg/kg (Rattus norvegicus [2]) of the same compound?
Answer: 64.3%

Question: And the Activity (Rattus norvegicus [3])?
Answer: 0.17 °C

Question: What about the Activity (Rattus norvegicus [4]) of the same compound?
Answer: 3.51 g

Question: What about the inhibition in vivo at 100 mg/kg (Rattus norvegicus [5]) of the same compound?
Answer: 68.2%

Question: And the Activity (Rattus norvegicus [6])?
Answer: -0.11 °C

Question: What about the inhibition in vivo at 100 mg/kg (Rattus norvegicus [7]) of the same compound?
Answer: 60.9%

Question: What about the inhibition in vivo at 100 mg/kg (Rattus norvegicus [8]) of the same compound?
Answer: 4.69%

Question: What about the inhibition in vivo at 100 mg/kg (Rattus norvegicus [9]) of the same compound?
Answer: 28.6%

Question: What about the inhibition in vivo at 100 mg/kg (Rattus norvegicus [10]) of the same compound?
Answer: 57.9%

Question: And the inhibition in vivo at 100 mg/kg (Rattus norvegicus [11])?
Answer: 60.9%

Question: What about the inhibition in vivo at 100 mg/kg (Rattus norvegicus [12]) of the same compound?
Answer: 56.7%

Question: And the inhibition in vivo at 100 mg/kg (Rattus norvegicus [13])?
Answer: 61.1%

Question: And the Activity (Rattus norvegicus [14])?
Answer: -1.69 °C

Question: And the inhibition in vivo at 100 mg/kg (Rattus norvegicus [15])?
Answer: 8.08%

Question: What about the UI (Rattus norvegicus [16]) of the same compound?
Answer: 0

Question: And the inhibition in vivo at 100 mg/kg (Rattus norvegicus [17])?
Answer: 71.9%

Question: And the Activity (Rattus norvegicus [18])?
Answer: -0.47 °C

Question: And the inhibition in vivo at 100 mg/kg (Rattus norvegicus [19])?
Answer: 70%

Question: And the inhibition in vivo at 100 mg/kg (Rattus norvegicus [20])?
Answer: 59.6%

Question: What about the inhibition in vivo at 100 mg/kg (Rattus norvegicus [21]) of the same compound?
Answer: 56.1%

Question: And the Activity (Rattus norvegicus [22])?
Answer: 0.4 °C

Question: What about the Activity (Mus musculus [23]) of the same compound?
Answer: 9.17

Question: And the inhibition in vivo at 100 mg/kg (Mus musculus [24])?
Answer: 73.5%

Question: And the Activity (Rattus norvegicus [25])?
Answer: 0.41 °C

Question: What about the inhibition in vivo at 100 mg/kg (Rattus norvegicus [26]) of the same compound?
Answer: 63%

Question: For `COc1ccc2c(c1)c(CC(=O)O)c(C)n2C(=O)c1ccc(Cl)cc1` [INDOMETHACIN], which inhibition in vivo at 10 mg/kg (Rattus norvegicus [27]) is on record?
Answer: 65.2%

Question: What about the UI (Rattus norvegicus [28]) of the same compound?
Answer: 42

Question: And the Activity (Rattus norvegicus [29])?
Answer: 5.68 g

Question: And the inhibition in vivo at 10 mg/kg (Rattus norvegicus [30])?
Answer: 48.1%

Question: What about the Activity (Rattus norvegicus [1]) of the same compound?
Answer: -0.11 °C

Question: And the Activity (Rattus norvegicus [3])?
Answer: 0.3 °C

Question: And the Activity (Rattus norvegicus [6])?
Answer: 0.22 degrees C

Question: What about the inhibition in vivo at 10 mg/kg (Rattus norvegicus [31]) of the same compound?
Answer: 58%

Question: And the inhibition in vivo at 10 mg/kg (Rattus norvegicus [32])?
Answer: 57.8%

Question: And the inhibition in vivo at 10 mg/kg (Rattus norvegicus [33])?
Answer: 43.9%

Question: What about the inhibition in vivo at 10 mg/kg (Rattus norvegicus [34]) of the same compound?
Answer: 13.3%

Question: What about the UI (Rattus norvegicus [35]) of the same compound?
Answer: 31.37

Question: What about the Activity (Rattus norvegicus [14]) of the same compound?
Answer: -1.03 °C

Question: What about the Activity (Rattus norvegicus [18]) of the same compound?
Answer: -0.39 °C

Question: What about the inhibition in vivo at 10 mg/kg (Rattus norvegicus [36]) of the same compound?
Answer: 50%

Question: What about the Activity (Rattus norvegicus [22]) of the same compound?
Answer: 0.55 °C

Question: And the inhibition in vivo at 10 mg/kg (Rattus norvegicus [37])?
Answer: 46.5%

Question: What about the inhibition in vivo at 10 mg/kg (Rattus norvegicus [38]) of the same compound?
Answer: 37.5%

Question: And the Activity (Mus musculus [23])?
Answer: 16.83

Question: And the inhibition in vivo at 100 mg/kg (Mus musculus [24])?
Answer: 51.5%

Question: What about the Activity (Rattus norvegicus [25]) of the same compound?
Answer: 0.35 °C
